Consider eight molecules from ChEMBL document CHEMBL3297687, “Eremophilane-type sesquiterpenoids with diverse skeletons from Ligularia sagitta” (J Nat Prod, 2014).

Converted amounts (≈) assume the structure as drawn.

One may read the IC50 as the concentration that gives 50% inhibition. A low value points to higher potency. As usually defined, the MIC is the lowest concentration that inhibits growth of the organism.

One assay concerns HeLa. Kind of assay: Cytotoxicity against human HeLa cells after 48 hrs by SRB method. It counts as functional, cell-based. Background: In SRB staining, fixed cells bind dye roughly in proportion to their protein.
In the next assay the test system is HL-60. In words: Cytotoxicity against human HL60 cells after 48 hrs by SRB method. The assay is classed as functional, cell-based. The conditions noted are these: HL-60, 48 h.
Assay [1] in a line: Cytotoxicity against human […] cells after 48 hrs by SRB method. The assay is classed as functional, cell-based.
Another assay has as its system Bacillus cereus. Kind of assay: Antibacterial activity against Bacillus cereus grown in sheep blood agar media assessed as concentration required to inhibit bacterial growth due to absence of hemolysis of erythrocytes after 18 hrs by […] broth dilution method. It counts as functional. Summed up:
(§1)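 Colonies from overnight culture on 5% sheep blood agar were suspended in Mueller−Hinton broth to 0.5 McFarland (about 1.5 × 10^8 CFU/mL), then diluted 10-fold. Aqueous stocks (1 g/L) were used at once and doubly diluted 250−0.125 μg/mL in Mueller−Hinton broth with 5% defibrinated sheep blood. Final inoculum was 2 × 10^5−7 × 10^5 CFU/mL. Plates were incubated 18 h at 35 °C. MIC was taken as the lowest concentration with no growth, shown by absence of erythrocyte hemolysis. Triplicate; ampicillin control.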
Background: Broth dilution looks for growth in wells or tubes with falling amounts of substance.

The test system of another assay is Staphylococcus aureus. In words: Antibacterial activity against Staphylococcus aureus grown in sheep blood agar media assessed as concentration required to inhibit bacterial growth due to absence of hemolysis of erythrocytes after 18 hrs by […] broth dilution method. The assay is classed as functional. Summed up:
as §1

Another assay concerns Bacillus subtilis. Kind of assay: Antibacterial activity against Bacillus subtilis grown in sheep blood agar media assessed as concentration required to inhibit bacterial growth due to absence of hemolysis of erythrocytes after 18 hrs by […] broth dilution method. It counts as functional. In outline: as §1
The subject of a further assay is Escherichia coli. Kind of assay: Antibacterial activity against Escherichia coli grown in sheep blood agar media assessed as concentration required to inhibit bacterial growth due to absence of hemolysis of erythrocytes after 18 hrs by […] broth dilution method. The assay is classed as functional. Summed up:
as §1

Assay [2] concerns Pectobacterium carotovorum. In words: Antibacterial activity against Erwinia carotovora grown in sheep blood agar media assessed as concentration required to inhibit bacterial growth due to absence of hemolysis of erythrocytes after 18 hrs by […] broth dilution method. It counts as functional. In outline: as §1

Consider `CO[C@@]12[C@H](COC(N)=O)C3=C(C(=O)C(C)=C(N)C3=O)N1C[C@@H]1N[C@@H]12` [MITOMYCIN], for which the IC50 (with HeLa; in the assay with HL-60; in assay [1]) was 3 µM in each case.

`CC1(C)S[C@@H]2[C@H](NC(=O)[C@H](N)c3ccccc3)C(=O)N2[C@H]1C(=O)O` [AMPICILLIN]: the MIC in the assay with Bacillus cereus was 25 µg/mL (≈ 71.5 µM); in the assay on Staphylococcus aureus, 25 µg/mL (≈ 71.5 µM); in the assay on Bacillus subtilis, 12.5 µg/mL (≈ 35.8 µM); in the assay with Escherichia coli it was 100 µg/mL (≈ 286 µM); in assay [2], 100 µg/mL (≈ 286 µM).

`CC1=C2[C@@H](O)[C@]3(C)[C@@H](C)CC[C@H]4O[C@]43C[C@@]2(O)OC1=O`: the MIC was 62.5 µg/mL (≈ 223 µM) in the assay with Bacillus cereus; 125 µg/mL (≈ 446 µM) with Staphylococcus aureus; 125 µg/mL (≈ 446 µM) with Bacillus subtilis; 125 µg/mL (≈ 446 µM) in the assay with Escherichia coli; 125 µg/mL (≈ 446 µM) in assay [2].

Consider `C=C(CO)C(=O)O[C@@H]1C2=C(C)C(=O)O[C@@]2(O)C[C@@]23O[C@@H]2CC[C@H](C)[C@@]13C`, for which the MIC was determined as 7.25 µg/mL (≈ 19.9 µM) in the assay on Bacillus cereus; 7.25 µg/mL (≈ 19.9 µM) with Staphylococcus aureus; 15.5 µg/mL (≈ 42.5 µM) with Bacillus subtilis; 7.25 µg/mL (≈ 19.9 µM) in the assay with Escherichia coli; 7.25 µg/mL (≈ 19.9 µM) in assay [2].

For `C/C=C(/CO)C(=O)O[C@@H]1C2=C(C)C(=O)O[C@]2(OC)C[C@@]23O[C@@H]2CC[C@H](C)[C@@]13C`, the IC50 (with HeLa; in the assay on HL-60; in assay [1]) was 13 µM throughout. Besides, the MIC with Bacillus cereus is 62.5 µg/mL (≈ 159 µM); in the assay on Staphylococcus aureus, 125 µg/mL (≈ 319 µM); with Bacillus subtilis, 125 µg/mL (≈ 319 µM); in the assay with Escherichia coli it was 62.5 µg/mL (≈ 159 µM); in assay [2] it was 125 µg/mL (≈ 319 µM).

Turning to `CC(=O)[C@@]12O[C@@H]1[C@@]1(C)C(=CC2=O)[C@H](O)CC[C@@H]1C`, the IC50 (in the assay with HeLa; in the assay on HL-60; in assay [1]) was 13 µM each time. In addition, the MIC in the assay on Bacillus cereus was more than 250 µg/mL; in the assay on Staphylococcus aureus it was more than 250 µg/mL; in the assay with Bacillus subtilis, more than 250 µg/mL; in the assay with Escherichia coli it was 31.2 µg/mL (≈ 125 µM); in assay [2], 62.5 µg/mL (≈ 250 µM).

In the case of `CC(=O)C1=C[C@@]2(C)C(=CC1=O)[C@H](O)CC[C@@H]2C`, the MIC with Bacillus cereus is more than 250 µg/mL; in the assay on Staphylococcus aureus it was more than 250 µg/mL; in the assay on Bacillus subtilis, more than 250 µg/mL; in the assay on Escherichia coli, 31.2 µg/mL (≈ 133 µM); in assay [2], more than 250 µg/mL.

`C/C=C(/CO)C(=O)O[C@@H]1C2=C(C)C(=O)O[C@@]2(O)C[C@@]23O[C@@H]2CC[C@H](C)[C@@]13C`: the MIC was found to be 15.5 µg/mL (≈ 41 µM) in the assay with Bacillus cereus; 7.25 µg/mL (≈ 19.2 µM) in the assay on Staphylococcus aureus; 7.25 µg/mL (≈ 19.2 µM) in the assay on Bacillus subtilis; 7.25 µg/mL (≈ 19.2 µM) in the assay on Escherichia coli; 7.25 µg/mL (≈ 19.2 µM) in assay [2].
